Source: ChEMBL document CHEMBL4765445, “Structure-activity relationship study of novel quinazoline-based 1,6-naphthyridinones as MET inhibitors with potent antitumor efficacy” (Eur J Med Chem, 2020)

How the values were obtained:
[1] = Cmax in rat at 5 mg/kg, iv; assay type: ADME, organism-based; design: route intravenous, dose 5 mg/kg; settings: in vivo
Summary of the method: (§1)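 Rat pharmacokinetics used 10 mg/kg p.o. and 5 mg/kg i.v. with vehicle 70% PEG400-30% water. Plasma concentration–time curves gave Cmax, Tmax, T1/2, AUC0-∞, CL, Vz and oral bioavailability F. Values are the average of three animals.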

[2] = target: T1, Receptor-type tyrosine-protein kinase FLT3 (Homo sapiens, UniProt P36888); experiment: Inhibition of FLT3 (unknown origin)
T1 sequence (P36888 whole entry): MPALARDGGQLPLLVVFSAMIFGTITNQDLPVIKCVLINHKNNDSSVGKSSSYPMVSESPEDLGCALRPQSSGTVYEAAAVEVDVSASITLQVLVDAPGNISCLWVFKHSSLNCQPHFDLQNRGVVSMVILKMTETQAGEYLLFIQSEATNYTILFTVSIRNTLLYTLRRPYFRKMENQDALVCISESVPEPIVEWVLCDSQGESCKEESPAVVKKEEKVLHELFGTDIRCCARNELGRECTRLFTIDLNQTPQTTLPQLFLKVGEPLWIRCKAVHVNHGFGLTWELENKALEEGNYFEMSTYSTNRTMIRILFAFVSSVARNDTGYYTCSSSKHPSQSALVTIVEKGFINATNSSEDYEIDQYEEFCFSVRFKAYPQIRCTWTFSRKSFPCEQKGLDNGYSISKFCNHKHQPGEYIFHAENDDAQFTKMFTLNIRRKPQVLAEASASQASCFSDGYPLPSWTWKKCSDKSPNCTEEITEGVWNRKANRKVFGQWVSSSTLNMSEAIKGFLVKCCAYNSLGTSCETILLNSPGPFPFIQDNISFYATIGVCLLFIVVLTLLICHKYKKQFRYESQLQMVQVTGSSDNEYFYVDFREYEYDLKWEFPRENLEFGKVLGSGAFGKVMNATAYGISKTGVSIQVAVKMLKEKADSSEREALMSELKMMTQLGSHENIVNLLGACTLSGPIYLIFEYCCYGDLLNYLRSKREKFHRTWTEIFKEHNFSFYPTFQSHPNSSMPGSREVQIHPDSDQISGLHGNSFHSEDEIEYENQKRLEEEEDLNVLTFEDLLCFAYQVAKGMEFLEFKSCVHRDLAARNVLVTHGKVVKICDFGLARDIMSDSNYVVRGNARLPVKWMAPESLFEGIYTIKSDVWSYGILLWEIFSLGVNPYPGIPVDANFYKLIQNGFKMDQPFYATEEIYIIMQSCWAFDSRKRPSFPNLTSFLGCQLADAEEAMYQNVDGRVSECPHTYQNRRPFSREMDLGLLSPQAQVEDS

[3] = Clearance in rat at 10 mg/kg, po; assay type: ADME, organism-based; settings: in vivo; summary of the method: as §1
[4] = AUC (0 to infinity) in rat at 10 mg/kg, po; assay type: ADME, organism-based; design: time infinity, route oral, dose 10 mg/kg; settings: in vivo
[5] = Apparent volume of distribution in rat at 10 mg/kg, po; assay type: ADME, organism-based; settings: in vivo; summary of the method: as §1
U-87 MG [6] = experiment: Antitumor activity against human U-87 MG cells xenografted in nude mouse assessed as tumor growth inhibition at 25 mg/kg, po administered once daily for 3 weeks; assay type: functional, U-87MG ATCC; settings: 504 h, read-out: TGI
[7] = target: Platelet-derived growth factor receptor beta (Homo sapiens, UniProt P09619); experiment: Inhibition of PDGFRbeta (unknown origin)
Platelet-derived growth factor receptor beta, sequence (P09619 whole entry): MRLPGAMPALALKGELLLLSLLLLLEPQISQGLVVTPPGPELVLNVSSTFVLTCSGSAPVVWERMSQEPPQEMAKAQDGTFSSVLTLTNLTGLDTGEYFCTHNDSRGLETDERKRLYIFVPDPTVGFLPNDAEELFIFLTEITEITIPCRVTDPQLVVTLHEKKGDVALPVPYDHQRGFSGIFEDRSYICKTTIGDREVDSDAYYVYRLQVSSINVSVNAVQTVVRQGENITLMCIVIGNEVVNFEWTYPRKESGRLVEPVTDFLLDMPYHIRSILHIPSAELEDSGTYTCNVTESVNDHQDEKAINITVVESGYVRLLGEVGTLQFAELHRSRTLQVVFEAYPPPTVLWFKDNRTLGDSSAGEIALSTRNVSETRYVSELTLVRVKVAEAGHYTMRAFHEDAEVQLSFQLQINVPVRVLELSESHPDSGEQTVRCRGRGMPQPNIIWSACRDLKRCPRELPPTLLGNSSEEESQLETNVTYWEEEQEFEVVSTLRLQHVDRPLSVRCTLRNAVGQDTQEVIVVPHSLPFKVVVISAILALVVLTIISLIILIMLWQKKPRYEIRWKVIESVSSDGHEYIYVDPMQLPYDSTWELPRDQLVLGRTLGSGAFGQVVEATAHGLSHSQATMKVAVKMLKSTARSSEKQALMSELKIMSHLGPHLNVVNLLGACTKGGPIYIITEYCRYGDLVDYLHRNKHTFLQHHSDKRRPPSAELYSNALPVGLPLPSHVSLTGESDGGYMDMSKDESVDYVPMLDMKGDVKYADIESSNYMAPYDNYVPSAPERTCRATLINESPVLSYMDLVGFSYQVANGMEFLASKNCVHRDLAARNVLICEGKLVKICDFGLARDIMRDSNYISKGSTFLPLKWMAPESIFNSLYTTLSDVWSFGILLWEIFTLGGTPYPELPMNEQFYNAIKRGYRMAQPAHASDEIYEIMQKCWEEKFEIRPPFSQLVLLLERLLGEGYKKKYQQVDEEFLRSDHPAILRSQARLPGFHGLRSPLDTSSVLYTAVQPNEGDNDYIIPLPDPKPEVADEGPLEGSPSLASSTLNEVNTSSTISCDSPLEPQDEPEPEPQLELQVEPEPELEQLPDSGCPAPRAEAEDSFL

[8] = Oral bioavailability in rat at 10 mg/kg; assay type: ADME, organism-based; settings: in vivo; summary of the method: as §1
[9] = Tmax in rat at 10 mg/kg, po; assay type: ADME, organism-based; settings: in vivo; summary of the method: as §1
[10] = AUC (0 to t) in nude mouse xenografted with human U-87 MG cells at 75 mg/kg, po administered once daily for 3 weeks; assay type: ADME, organism-based; design: time 3 weeks, dose 75 mg/kg; settings: in vivo
U-87 MG [11] = experiment: Antitumor activity against human U-87 MG cells xenografted in nude mouse assessed as tumor growth inhibition at 75 mg/kg, po administered once daily for 3 weeks relative to control; assay type: functional, U-87MG ATCC; settings: 504 h, read-out: TGI
[12] = Apparent volume of distribution in rat at 5 mg/kg, iv; assay type: ADME, organism-based; settings: in vivo, read-out: Vz; summary of the method: as §1
[13] = target: Mast/stem cell growth factor receptor Kit (Homo sapiens, UniProt P10721); experiment: Inhibition of c-KIT (unknown origin)
Mast/stem cell growth factor receptor Kit, sequence (P10721 whole entry): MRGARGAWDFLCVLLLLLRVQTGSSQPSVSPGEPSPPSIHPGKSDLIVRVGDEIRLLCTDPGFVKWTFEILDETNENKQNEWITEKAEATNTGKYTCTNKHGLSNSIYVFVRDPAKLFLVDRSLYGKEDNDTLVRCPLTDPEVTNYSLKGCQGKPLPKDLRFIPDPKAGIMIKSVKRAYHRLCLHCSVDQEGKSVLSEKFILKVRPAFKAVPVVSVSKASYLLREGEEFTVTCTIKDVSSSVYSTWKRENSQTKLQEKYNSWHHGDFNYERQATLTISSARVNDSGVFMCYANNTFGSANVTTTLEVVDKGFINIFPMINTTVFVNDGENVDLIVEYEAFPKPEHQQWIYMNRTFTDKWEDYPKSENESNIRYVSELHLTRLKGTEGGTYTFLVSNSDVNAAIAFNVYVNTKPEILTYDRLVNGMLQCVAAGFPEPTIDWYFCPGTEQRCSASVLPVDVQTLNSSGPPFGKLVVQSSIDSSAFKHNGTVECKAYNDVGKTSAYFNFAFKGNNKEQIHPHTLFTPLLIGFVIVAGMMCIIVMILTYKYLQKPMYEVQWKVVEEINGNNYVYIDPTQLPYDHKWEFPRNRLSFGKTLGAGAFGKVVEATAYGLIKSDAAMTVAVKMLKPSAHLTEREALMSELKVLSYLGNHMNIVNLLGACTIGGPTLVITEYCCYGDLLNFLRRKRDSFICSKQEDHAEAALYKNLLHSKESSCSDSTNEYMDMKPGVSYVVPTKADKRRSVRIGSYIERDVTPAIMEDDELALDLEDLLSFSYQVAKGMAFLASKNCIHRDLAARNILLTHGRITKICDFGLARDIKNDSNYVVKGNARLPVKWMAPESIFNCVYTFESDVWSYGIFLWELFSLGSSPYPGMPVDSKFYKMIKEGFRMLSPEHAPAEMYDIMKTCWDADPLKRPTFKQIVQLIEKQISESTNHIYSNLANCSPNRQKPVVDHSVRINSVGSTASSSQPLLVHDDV

[14] = Tmax in rat at 5 mg/kg, iv; assay type: ADME, organism-based; settings: in vivo; summary of the method: as §1
[15] = Cmax in nude mouse xenografted with human U-87 MG cells at 75 mg/kg, po administered once daily for 3 weeks; assay type: ADME, organism-based; design: route oral, time 3 weeks, dose 75 mg/kg; settings: in vivo
Summary of the method: (§2)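 PK/PD sampling was done within the U-87 MG nude-mouse xenograft study. Compound was given p.o. once daily for 21 days in 70% PEG-400/H₂O. Cmax and AUC0-t were measured in plasma.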

U-87 MG [16] = experiment: Antitumor activity against human U-87 MG cells xenografted in po dosed nude mouse assessed as tumor growth inhibition administered once daily for 3 weeks; assay type: functional, U-87MG ATCC
[17] = Cmax in rat at 10 mg/kg, po; assay type: ADME, organism-based; design: route oral, dose 10 mg/kg; settings: in vivo; summary of the method: as §1
[18] = Half life in rat at 5 mg/kg, iv; assay type: ADME, organism-based; settings: in vivo; summary of the method: as §1
[19] = target: Vascular endothelial growth factor receptor 2 (Homo sapiens, UniProt P35968); experiment: Inhibition of recombinant VEGFR2 kinase domain (unknown origin)
Vascular endothelial growth factor receptor 2, sequence (P35968 whole entry, the tested form may be a part): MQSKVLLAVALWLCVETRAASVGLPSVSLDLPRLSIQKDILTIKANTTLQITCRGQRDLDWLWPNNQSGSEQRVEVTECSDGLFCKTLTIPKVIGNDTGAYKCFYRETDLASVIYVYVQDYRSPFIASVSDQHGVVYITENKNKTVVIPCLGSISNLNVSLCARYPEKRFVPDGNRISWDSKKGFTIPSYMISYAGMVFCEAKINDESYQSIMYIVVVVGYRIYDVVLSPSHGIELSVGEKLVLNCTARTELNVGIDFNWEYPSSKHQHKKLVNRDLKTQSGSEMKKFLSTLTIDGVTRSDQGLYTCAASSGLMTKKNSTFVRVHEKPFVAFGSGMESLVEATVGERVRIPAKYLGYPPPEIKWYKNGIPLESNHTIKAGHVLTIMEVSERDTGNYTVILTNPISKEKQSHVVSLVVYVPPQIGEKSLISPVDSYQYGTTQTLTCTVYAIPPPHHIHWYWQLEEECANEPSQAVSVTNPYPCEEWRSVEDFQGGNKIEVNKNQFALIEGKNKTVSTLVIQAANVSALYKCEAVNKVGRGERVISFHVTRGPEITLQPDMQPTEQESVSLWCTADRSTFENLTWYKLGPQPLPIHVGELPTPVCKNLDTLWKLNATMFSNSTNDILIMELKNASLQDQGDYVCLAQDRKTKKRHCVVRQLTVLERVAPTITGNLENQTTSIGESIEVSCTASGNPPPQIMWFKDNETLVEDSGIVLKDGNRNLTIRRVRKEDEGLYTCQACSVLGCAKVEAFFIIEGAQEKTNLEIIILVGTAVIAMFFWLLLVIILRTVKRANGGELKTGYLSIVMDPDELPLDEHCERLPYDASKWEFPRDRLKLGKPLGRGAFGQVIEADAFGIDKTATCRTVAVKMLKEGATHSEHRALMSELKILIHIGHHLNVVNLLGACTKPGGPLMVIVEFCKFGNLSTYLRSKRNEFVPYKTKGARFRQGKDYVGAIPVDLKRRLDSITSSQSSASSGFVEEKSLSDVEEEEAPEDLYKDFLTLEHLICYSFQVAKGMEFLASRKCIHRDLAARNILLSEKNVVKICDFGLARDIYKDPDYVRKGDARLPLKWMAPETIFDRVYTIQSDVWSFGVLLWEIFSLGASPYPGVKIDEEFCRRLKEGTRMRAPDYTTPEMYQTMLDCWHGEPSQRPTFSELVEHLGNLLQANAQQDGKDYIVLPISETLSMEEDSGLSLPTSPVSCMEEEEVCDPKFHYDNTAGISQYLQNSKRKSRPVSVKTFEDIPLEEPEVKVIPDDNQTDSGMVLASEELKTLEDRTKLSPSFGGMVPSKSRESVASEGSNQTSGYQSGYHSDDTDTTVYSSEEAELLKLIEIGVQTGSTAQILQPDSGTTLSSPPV
Summary of the method: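 In vitro kinase assay using purified recombinant VEGFR-2 kinase domain; IC50 determined.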

[20] = AUC (0 to t) in nude mouse xenografted with human U-87 MG cells at 25 mg/kg, po administered once daily for 3 weeks; assay type: ADME, organism-based; design: time 3 weeks, dose 25 mg/kg; settings: in vivo
[21] = Half life in human liver microsomes; assay type: ADME, Microsome
[22] = AUC (0 to infinity) in rat at 5 mg/kg, iv; assay type: ADME, organism-based; design: time infinity, route intravenous, dose 5 mg/kg; settings: in vivo
[23] = Clearance in rat at 5 mg/kg, iv; assay type: ADME, organism-based; settings: in vivo; summary of the method: as §1
[24] = Half life in rat at 10 mg/kg, po; assay type: ADME, organism-based; settings: in vivo; summary of the method: as §1
[25] = target: T2, Hepatocyte growth factor receptor (Homo sapiens, UniProt P08581); experiment: Inhibition of recombinant MET kinase domain (unknown origin)
T2 sequence (P08581 whole entry, the tested form may be a part): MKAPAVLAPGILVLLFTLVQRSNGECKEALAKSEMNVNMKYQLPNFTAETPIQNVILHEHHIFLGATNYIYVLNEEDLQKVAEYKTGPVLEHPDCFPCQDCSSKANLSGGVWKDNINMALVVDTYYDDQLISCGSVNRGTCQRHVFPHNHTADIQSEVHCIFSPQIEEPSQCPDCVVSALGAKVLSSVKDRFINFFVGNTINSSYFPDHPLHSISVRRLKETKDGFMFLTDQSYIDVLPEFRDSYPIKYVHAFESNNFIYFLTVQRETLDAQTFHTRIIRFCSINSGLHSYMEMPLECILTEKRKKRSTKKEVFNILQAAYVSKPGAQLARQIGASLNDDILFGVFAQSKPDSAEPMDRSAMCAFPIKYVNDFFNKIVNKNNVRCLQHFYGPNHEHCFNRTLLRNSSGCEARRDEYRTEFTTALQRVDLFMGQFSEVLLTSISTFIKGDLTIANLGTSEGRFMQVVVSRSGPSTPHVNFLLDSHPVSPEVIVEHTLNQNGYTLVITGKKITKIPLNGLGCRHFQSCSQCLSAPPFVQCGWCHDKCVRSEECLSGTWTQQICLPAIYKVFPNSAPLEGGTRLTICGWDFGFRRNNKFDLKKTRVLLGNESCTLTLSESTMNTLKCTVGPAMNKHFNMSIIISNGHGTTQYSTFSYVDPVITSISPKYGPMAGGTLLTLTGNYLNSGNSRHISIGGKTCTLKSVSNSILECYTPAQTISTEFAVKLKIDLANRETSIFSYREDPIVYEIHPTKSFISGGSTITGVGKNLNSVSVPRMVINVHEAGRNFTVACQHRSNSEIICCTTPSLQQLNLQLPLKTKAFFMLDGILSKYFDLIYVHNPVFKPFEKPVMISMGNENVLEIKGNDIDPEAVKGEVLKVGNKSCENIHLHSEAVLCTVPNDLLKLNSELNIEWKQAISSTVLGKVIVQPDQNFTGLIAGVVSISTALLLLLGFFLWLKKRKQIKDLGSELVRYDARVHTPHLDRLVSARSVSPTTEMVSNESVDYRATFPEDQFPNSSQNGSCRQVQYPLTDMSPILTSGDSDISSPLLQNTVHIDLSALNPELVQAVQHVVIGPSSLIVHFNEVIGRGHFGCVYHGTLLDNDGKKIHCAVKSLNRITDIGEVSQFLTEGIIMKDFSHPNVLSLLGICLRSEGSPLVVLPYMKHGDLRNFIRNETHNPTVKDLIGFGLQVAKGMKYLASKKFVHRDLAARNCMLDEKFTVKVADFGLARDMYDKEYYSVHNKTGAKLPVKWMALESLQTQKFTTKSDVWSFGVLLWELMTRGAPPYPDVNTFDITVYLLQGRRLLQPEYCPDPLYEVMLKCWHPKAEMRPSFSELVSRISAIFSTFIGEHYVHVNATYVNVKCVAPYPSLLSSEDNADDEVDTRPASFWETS

[26] = target: T2, Hepatocyte growth factor receptor; experiment: Inhibition of MET in human MKN-45 cells assessed as reduction in HGF-mediated autophosphorylation; assay type: cell-based
[27] = Cmax in nude mouse xenografted with human U-87 MG cells at 25 mg/kg, po administered once daily for 3 weeks; assay type: ADME, organism-based; design: route oral, dose 25 mg/kg, time 3 weeks; settings: in vivo; summary of the method: as §2
[28] = target: Macrophage-stimulating protein receptor (Homo sapiens, UniProt Q04912); experiment: Inhibition of Ron (unknown origin)
[29] = target: T3, Tyrosine-protein kinase receptor UFO (Homo sapiens, UniProt P30530); experiment: Inhibition of Axl (unknown origin)
T3 sequence (P30530 whole entry): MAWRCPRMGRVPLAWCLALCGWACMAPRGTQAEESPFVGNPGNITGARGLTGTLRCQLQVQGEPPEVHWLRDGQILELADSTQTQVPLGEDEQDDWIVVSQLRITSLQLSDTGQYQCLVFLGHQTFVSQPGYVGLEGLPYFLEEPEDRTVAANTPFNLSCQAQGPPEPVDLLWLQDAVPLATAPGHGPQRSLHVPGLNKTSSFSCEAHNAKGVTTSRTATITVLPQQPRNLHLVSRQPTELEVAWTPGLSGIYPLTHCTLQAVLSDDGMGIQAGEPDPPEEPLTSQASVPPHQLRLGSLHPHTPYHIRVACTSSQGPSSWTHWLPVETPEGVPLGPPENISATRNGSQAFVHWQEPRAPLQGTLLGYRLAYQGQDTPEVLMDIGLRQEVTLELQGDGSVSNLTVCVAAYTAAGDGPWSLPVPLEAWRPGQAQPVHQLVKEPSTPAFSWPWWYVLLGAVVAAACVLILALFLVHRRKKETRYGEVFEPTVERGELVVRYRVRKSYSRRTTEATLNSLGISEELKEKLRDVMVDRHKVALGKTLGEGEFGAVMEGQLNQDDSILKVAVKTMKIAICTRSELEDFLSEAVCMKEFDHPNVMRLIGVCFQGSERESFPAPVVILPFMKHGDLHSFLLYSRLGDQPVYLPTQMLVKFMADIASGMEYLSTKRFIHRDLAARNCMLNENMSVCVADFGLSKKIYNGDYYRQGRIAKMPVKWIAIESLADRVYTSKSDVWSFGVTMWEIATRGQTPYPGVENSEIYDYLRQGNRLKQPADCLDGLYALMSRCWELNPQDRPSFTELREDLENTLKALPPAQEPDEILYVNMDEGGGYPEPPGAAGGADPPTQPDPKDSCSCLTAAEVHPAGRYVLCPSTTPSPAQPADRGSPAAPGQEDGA

[30] = target: Proto-oncogene tyrosine-protein kinase receptor Ret (Homo sapiens, UniProt P07949); experiment: Inhibition of RET (unknown origin)
Homo sapiens = species: Homo sapiens; experiment: Selectivity ratio of IC50 for recombinant VEGFR2 (unknown origin) to IC50 for recombinant MET (unknown origin)
Summary of the method: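 In vitro enzyme assays used purified recombinant MET and VEGFR-2 kinase domains, each tested separately. IC50 values are in nM. The ratio divides the VEGFR-2 enzyme IC50 by the MET enzyme IC50.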

COc1cc2ncnc(Oc3ccc(Nc4nccc5[nH]cc(-c6ccc(F)cc6)c(=O)c45)cc3)c2cc1OC
Cmax [1]: 44 µg/mL
IC50 [2]: 0.0169 µM
CL/F [3]: 0.02 L/h/kg
AUC(0-inf) [4]: 427 µg·h/mL
Vz [5]: 0.4 L/kg
inhibition in vivo at 25 mg/kg (U-87 MG [6]): 51%
IC50 [7]: > 2 µM
bioavailability [8]: 42%
Tmax [9]: 3.5 h
AUC(0-t) at 504 h [10]: 279 µg·h/mL
inhibition in vivo at 75 mg/kg (U-87 MG [11]): 81%
Vd [12]: 0.2 L/kg
IC50 [13]: 0.0283 µM
Tmax [14]: 1.8 min
Cmax [15]: 16 µg/mL
ED50 (U-87 MG [16]; 504 h): 25 mg/kg
TGI (U-87 MG [16]; U-87MG ATCC): Dose-dependent effect
Cmax [17]: 25.1 µg/mL
half-life [18]: 14 h
IC50 [19]: 0.111 µM
AUC(0-t) at 504 h [20]: 156 µg·h/mL
half-life [21]: 10.4 h
AUC(0-inf) [22]: 510 µg·h/mL
clearance [23]: 0.01 L/h/kg
half-life [24]: 12.5 h
IC50 [25]: 0.009 µM
IC50 [26]: 0.0865 µM
Cmax [27]: 12.1 µg/mL

COc1cc2c(Oc3ccc(Nc4nccc5[nH]cc(-c6ccc(F)cc6)c(=O)c45)cc3F)ncnc2cc1OCCCN1CCOCC1
IC50 [19]: 0.227 µM
IC50 [25]: 0.0217 µM

COc1cc2ncnc(Oc3ccc(Nc4nccc5[nH]cc(-c6ccc(F)cc6)c(=O)c45)cc3F)c2cc1OCCCN1CCOCC1
IC50 [19]: 0.121 µM
IC50 [25]: 0.0232 µM

COc1cc2ncnc(Oc3ccc(Nc4nccc5[nH]cc(-c6ccc(F)cc6)c(=O)c45)cc3F)c2cc1OC
IC50 [2]: 0.0102 µM
IC50 [7]: 1.36 µM
IC50 [28]: 0.0901 µM
IC50 [29]: 0.011 µM
IC50 [13]: 0.0451 µM
IC50 [30]: 0.0653 µM
Ratio IC50 (Homo sapiens): 27.6
IC50 [19]: 0.267 µM
half-life [21]: 4.83 h
IC50 [26]: 0.0594 µM

COc1cc2c(Oc3ccc(Nc4nccc5[nH]cc(-c6ccc(F)cc6)c(=O)c45)cc3F)ncnc2cc1OCCO.Cc1ccc(S(=O)(=O)O)cc1
IC50 [19]: 0.0217 µM
half-life [21]: 3.85 h
IC50 [25]: 0.0139 µM

COc1cc2ncnc(Oc3ccc(Nc4nccc5[nH]c(C)c(-c6ccc(F)cc6)c(=O)c45)cc3F)c2cc1OC
IC50 [19]: 0.455 µM
IC50 [25]: 0.227 µM

COc1cc2ncnc(Oc3ccc(Nc4nccc5[nH]cc(-c6ccc(F)cc6)c(=O)c45)cc3F)c2cc1OCCO.Cc1ccc(S(=O)(=O)O)cc1
IC50 [19]: 0.0123 µM
half-life [21]: 4.68 h
IC50 [25]: 0.0035 µM

COc1cc2c(Oc3ccc(Nc4nccc5[nH]cc(-c6ccc(F)cc6)c(=O)c45)cc3F)ncnc2cc1OCC1CCN(C)CC1
IC50 [19]: 0.033 µM
IC50 [25]: 0.0154 µM

CCN(CC)CCCOc1cc2c(Oc3ccc(Nc4nccc5[nH]cc(-c6ccc(F)cc6)c(=O)c45)cc3F)ncnc2cc1OC
IC50 [19]: 0.163 µM
IC50 [25]: 0.0094 µM
IC50 [26]: 0.397 µM

COc1cc2c(Oc3ccc(Nc4nccc5[nH]cc(-c6ccc(F)cc6)c(=O)c45)cc3F)ncnc2cc1OCC(C)(C)O
IC50 [19]: 0.0939 µM
IC50 [25]: 0.0652 µM

COCCOc1cc2ncnc(Oc3ccc(Nc4nccc5[nH]cc(-c6ccc(F)cc6)c(=O)c45)cc3F)c2cc1OCCOC
IC50 [19]: 0.0792 µM
IC50 [25]: 0.0195 µM

COCCn1cc(-c2ccc(F)cc2)c(=O)c2c(Nc3ccc(Oc4ncnc5cc(OC)c(OC)cc45)c(F)c3)nccc21
IC50 [19]: > 3 µM
IC50 [25]: 0.164 µM
